Assay outcomes as filed in PubChem.
The list is not random: actives were taken first. Their share in the collection is about 2.4%.
EWS-Fli inh: EWS/Fli-driven NR0B1 reporter inhibitors, primary screen, A673 cells, NR0B1 luciferase, luminescence, MLPCN library. viability-normalised. inhibition, % at 12.6 µM. 350,000 tested, 0.67% active. AID 651661, 2012;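 active means mean inhibition of at least 50% after viability correction, with every replicate also passing that limit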;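 further: firefly luciferase signal divided by Alamar Blue viability fluorescence both relative to DMSO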
E-selectin induc: E-selectin induction in HUVECs, primary screen, imaging, HUVEC, immunofluorescence imaging, single point. P16581. normalized: neutral wells 0, TNF-alpha wells 100. activation, % at 7.58 µM. 260,000 tested, 0.37% active;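 active means mean E-selectin-positive cell signal at least 10% of the positive control, reached in at least 60% of replicates, without over 20% cell loss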
Target sequence (P16581 whole entry, looked up): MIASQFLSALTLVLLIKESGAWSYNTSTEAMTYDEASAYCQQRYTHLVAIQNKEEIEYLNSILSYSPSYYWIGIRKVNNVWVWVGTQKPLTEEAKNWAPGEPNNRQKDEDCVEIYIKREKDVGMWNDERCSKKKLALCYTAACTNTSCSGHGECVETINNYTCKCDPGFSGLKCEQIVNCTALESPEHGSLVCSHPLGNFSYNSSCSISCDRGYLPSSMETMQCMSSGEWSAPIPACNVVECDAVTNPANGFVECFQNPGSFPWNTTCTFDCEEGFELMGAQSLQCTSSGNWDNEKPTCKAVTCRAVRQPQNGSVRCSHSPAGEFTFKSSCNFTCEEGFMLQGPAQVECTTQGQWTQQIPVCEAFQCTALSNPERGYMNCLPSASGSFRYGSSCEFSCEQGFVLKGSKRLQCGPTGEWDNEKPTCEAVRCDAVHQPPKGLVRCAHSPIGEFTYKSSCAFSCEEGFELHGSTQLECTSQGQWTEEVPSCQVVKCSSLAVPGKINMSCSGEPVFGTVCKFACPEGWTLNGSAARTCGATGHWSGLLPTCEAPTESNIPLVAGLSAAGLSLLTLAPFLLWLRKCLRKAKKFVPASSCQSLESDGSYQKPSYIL
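assay system = HUVEC, human umbilical vein endothelial cells | input = 3,000 HUVEC seeded per well | medium = EGM-2 growth medium on 0.1% gelatin-coated wells | dosing = one compound dose added by pin transfer | signal = immunofluorescence imaging | read-out basis = % PE-positive cells | control set = TNF-alpha, DMSO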
LGR2 inh: inhibitors of bursicon-induced LGR2 CRE-luciferase signal, primary screen, cell-based, HEK293, CRE-luciferase reporter, bursicon stimulation; AID 720647, 2013; inhibition, % at 9.99 µM; bursicon-stimulated, 4 h; 380,000 tested, 0.35% active;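 active means drop in luminescence signal, shown as inhibition above about 50% in the replicate tests, limit read from the data, passing the limit was not always enough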;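 further: agonist challenge used bursicon conditioned medium at about half maximal strength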
rRNA inh HTS: reduced GFP signal of wild-type E. coli, primary screen, bacterial rRNA inhibitor project, GFP/RFP fluorescence, OD600, single point; AID 720706, 2013; 350,000 tested, 1.6% active; GFP signal change (wild-type ribosome), % (concentration not given with the values); E. coli WT GFP vs humanized-ribosome RFP mutants, 24 h; stronger effect = lower value; DMSO median 0, no signal -100;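 active means significant combined selectivity score with lowered wild-type GFP, culture density cut under 30%, mutant RFP and density less affected; inactive means any of these conditions unmet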
Starred values were filed as active, the others as inactive; ? = inconclusive; / = not tested or not shown.

SMILES | EWS-Fli inh | E-selectin induc | LGR2 inh | rRNA inh HTS
O=C(CSc1nnc(-c2ccccc2)n1Cc1ccccc1)NNC(=O)c1ccccc1O | 78.6* | / | 5.7 | -38.0
Cc1noc(C)c1S(=O)(=O)Nc1ccc2c(c1)C(=O)N([C@H](C)CO)C[C@@H](C)[C@@H](CN(C)Cc1ccc3c(c1)OCO3)O2 | 4.9 | 44.0* | 0.2 | 4.4
CC(=O)[C@@]12O[C@]3(COC[C@H](c4ccccc4)N3C1=O)[C@@H]1C(=O)N(c3ccccc3)C(=O)[C@@H]12 | -5.8 | / | / | /
CCN(c1ccccc1)S(=O)(=O)c1ccc2c(c1)N(C(C)=O)CCS2 | -10.2 | / | -2.1 | -25.9*
CS(=O)(=O)Nc1ccc2c(c1)[C@@H]1C[C@@H](CC(=O)NCc3ccc(-c4ccccc4)cc3)O[C@@H](CO)[C@@H]1O2 | 56.6* | -0.4 | 8.3 | -4.1
Cc1cc(=O)n2c3c(c4c(cc13)c(CN(C)C)cc(=O)n4C)OC2 | ? | 5.3 | 105.1* | -56.4
NCc1csc(Nc2ccc(C(=O)c3ccccc3)cc2)n1 | 51.7* | 0.3 | -1.6 | -4.4
O=C(NN1C(=O)C2C3C=CC(C4CC34)C2C1=O)c1cccc(Br)c1 (stereo unspecified) | -0.3 | 0.3 | -2.5 | -25.2*
Cc1cccn2c(=O)c3cc(S(=O)(=O)c4ccc(F)cc4)c(=N)n(Cc4ccco4)c3nc12 | 15.1 | 5.4 | 53.4* | -3.7
C[C@H](CO)N1C[C@H](C)[C@@H](CN(C)Cc2ccncc2)Oc2ccc(NS(C)(=O)=O)cc2CC1=O | 1.0 | -4.5 | 14.2 | 2.5
COc1ccc(NC(=O)N(C)C[C@H]2Oc3ncc(-c4cccnc4)cc3C(=O)N([C@@H](C)CO)C[C@@H]2C)cc1 | 0.2 | / | 0.9 | 1.9
CC(C)NC(=O)Nc1cccc2c1O[C@@H](CN(C)Cc1ccc(C(F)(F)F)cc1)[C@@H](C)CN([C@H](C)CO)C2=O | -0.7 | 52.8* | 2.2 | -0.1
O=S(=O)(NCCC1CC1(Cl)Cl)c1ccc(Cl)cc1 (stereo unspecified) | 4.9 | 0.2 | -1.8 | -47.9*
C[C@H]1CN([C@@H](C)CO)C(=O)Cc2cc(N(C)C)ccc2O[C@@H]1CN(C)Cc1ccc(C(=O)Nc2ccccc2N)cc1 | 47.2 | 0.6 | 16.2 | -0.2
N/C(=N\OC(=O)Cc1ccccc1)c1cccc(Br)c1 | -26.8 | 0.1 | -35.9 | 6.8
O=C(NC(=S)N1CCOCC1)c1cn(-c2ccccc2)nc1-c1ccccc1 | 25.4 | / | -12.9 | -19.0*
CCCCN(C)CCNC(=O)c1cc2cc3ccc(OC)cc3nc2o1 | 0.8 | 0.2 | 0.9 | -3.4
Cc1cc(Cl)ccc1OC(C)C(=O)OCC(=O)c1ccc[nH]1 (stereo unspecified) | 3.3 | / | 4.2 | 1.1
Cc1ccc2nc3c(cc(S(=O)(=O)c4ccccc4)c(=N)n3Cc3ccco3)c(=O)n2c1 | -9.4 | -4.1 | -24.3 | -21.1*
CC(C)C[C@@H]1NC(=O)[C@H]2C[C@@H](C(=O)NCc3ccc(F)cc3)[C@@H](c3cccc(OCCO)c3)N2C1=O | -2.1 | / | / | /
CCC(=O)N(C)C[C@@H]1Oc2cc(C#CC3CC3)ccc2S(=O)(=O)N([C@@H](C)CO)C[C@@H]1C | -2.0 | -0.5 | -2.8 | 1.4
C[C@@H]1CN([C@H](C)CO)C(=O)c2cc(NS(=O)(=O)c3ccccc3)ccc2O[C@@H](C)CCCCO[C@@H]1CN(C)Cc1ccc2c(c1)OCO2 | 9.1 | / | 14.9 | -1.6
CC(C)N1C(=O)/C(=C\c2nc3ccccc3c(=O)[nH]2)c2ccccc21 | 13.9 | / | 97.8* | -0.9
CCCNC(=O)N1CC2(CCN(CC3CCCC3)CC2)c2c([nH]c3cc(OC)ccc23)[C@@H]1CO | -5.2 | -0.2 | -3.4 | 4.2
C[C@H](CO)N1C[C@H](C)[C@@H](CN(C)Cc2cccc(F)c2)Oc2ncc(C#CCc3ccccc3)cc2C1=O | 22.7 | -0.1 | 12.0 | -35.5*
SMILES | EWS-Fli inh | E-selectin induc | LGR2 inh | rRNA inh HTS
C[C@H]1CN([C@@H](C)CO)C(=O)c2ccccc2-c2ccccc2CO[C@@H]1CN(C)Cc1ccc(Cl)c(Cl)c1 | 15.9 | 1.1 | 16.1 | -5.1
CCO[C@H]1OC(C(=O)N2CCN(Cc3ccc4c(c3)OCO4)CC2)=C[C@@H](c2ccc3c(c2)OCO3)[C@@H]1CCCO | 5.5 | -0.8 | -8.7 | -22.5*
COc1ccc(C(=O)O/N=C(\N)c2ccc(Br)cc2)cc1 | -95.9 | 1.6 | -94.8 | 21.4
C[C@@H]1CN([C@H](C)CO)C(=O)c2cccc(NC(=O)Nc3ccccc3)c2O[C@H]1CN(C)Cc1ccc2c(c1)OCO2 | 2.2 | -2.4 | 12.4 | -10.0
CC(=O)c1cccc(-c2ccnc3c2CC(C(=O)NCc2cccs2)O3)c1 (stereo unspecified) | 72.7* | / | -8.5 | -11.0
C[C@H]1CN([C@@H](C)CO)C(=O)c2cccc(NC(=O)Nc3cccc4ccccc34)c2O[C@H]1CN(C)C | 15.8 | / | 11.8 | -3.0
CC1(CCc2ccccc2)NC(=O)N(CC(=O)N2CCc3ccccc32)C1=O (stereo unspecified) | 2.6 | 0.1 | -1.5 | /
C[C@H](CO)N1C[C@H](C)[C@@H](CN(C)S(=O)(=O)c2cn(C)cn2)Oc2ccc(NC(=O)c3ccncc3)cc2CC1=O | -16.9 | 10.9 | -16.3 | 2.5
